Like-named read-outs stand apart in the source and are kept apart here.
Tests used:
[1] = test system: CRE-bla parental cell line; assay: parental CRE-bla CHO cell line counterscreen assay; assay type: cell-based
In short: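 Counterscreen in the parental CRE-β-lactamase reporter CHO line without S1PR2, run alongside the S1PR2 assay. Hits were retested in triplicate at 5 micromolar and then tested in dose response.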

CRE = conditions: ref PubChem AID 662; cited from earlier work
S1PR2 [2] = molecular target: T1, S1PR2 (Homo sapiens, UniProt O95136); assay: 33P-S1P radioligand competition binding assay; conditions: read-out: IC50, displacement of radiolabeled S1P, S1PR2-CRE bla cells, 4°C
S1PR2 [3] = molecular target: T1, S1PR2; assay: JTE-013 inhibition of agonists in the S1PR2 CRE-bla assay; assay type: cell-based; conditions: linear regression of Schild plot, against S1P
S1PR5 = S1PR5 (Homo sapiens, UniProt Q9H228); assay: S1PR5 agonist assay; assay type: cell-based
S1PR4 = molecular target: T2, S1PR4 (Homo sapiens, UniProt O95977); assay: S1PR4 agonist assay; assay type: cell-based
T2 sequence (O95977 1-384): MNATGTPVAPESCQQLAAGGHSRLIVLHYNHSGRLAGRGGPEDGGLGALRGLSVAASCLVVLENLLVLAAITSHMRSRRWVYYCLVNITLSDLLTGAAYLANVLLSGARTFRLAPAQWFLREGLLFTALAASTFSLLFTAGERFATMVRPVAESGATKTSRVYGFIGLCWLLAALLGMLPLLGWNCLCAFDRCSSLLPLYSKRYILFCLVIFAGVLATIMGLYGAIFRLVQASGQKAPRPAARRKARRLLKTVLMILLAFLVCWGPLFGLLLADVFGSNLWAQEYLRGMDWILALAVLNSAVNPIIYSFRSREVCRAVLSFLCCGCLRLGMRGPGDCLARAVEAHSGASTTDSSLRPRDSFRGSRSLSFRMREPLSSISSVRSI

wild type S1PR2 = wild type S1PR2 (Homo sapiens, UniProt O95136); assay: GloSensor cAMP assay, wild type S1PR2-eGFP Jump-In CHO cells; assay type: cell-based
S1PR2 [4] = molecular target: T1, S1PR2; assay: S1PR2 CRE-bla CHO reporter agonist assay; assay type: cell-based; conditions: for EC50: read-out: EC50 S1PR2; for Emax: read-out: Max Activity (% of 1 μM S1P)
In short: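 Stable CHO line carrying a CRE-driven β-lactamase reporter and expressing human S1PR2, run in 384-well format. […] For antagonist challenge, agonist dose responses were run with a reference S1PR2 antagonist at 10, 30 or 90 nM.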

S1PR3 = S1PR3 (Homo sapiens, UniProt Q99500); assay: S1PR3 agonist assay; assay type: cell-based
S1PR1 = S1PR1 (Homo sapiens, UniProt P21453); assay: S1PR1 agonist assay; assay type: cell-based
[5] = molecular target: triple mutant S1PR2 (R108A, E109A and K269A) (Homo sapiens, UniProt O95136, E109A/K269A/R108A); assay: GloSensor cAMP assay, triple mutant S1PR2-eGFP Jump-In CHO cells; assay type: cell-based
Chain of triple mutant S1PR2 (R108A, E109A and K269A) (O95136 whole entry R108A/E109A/K269A): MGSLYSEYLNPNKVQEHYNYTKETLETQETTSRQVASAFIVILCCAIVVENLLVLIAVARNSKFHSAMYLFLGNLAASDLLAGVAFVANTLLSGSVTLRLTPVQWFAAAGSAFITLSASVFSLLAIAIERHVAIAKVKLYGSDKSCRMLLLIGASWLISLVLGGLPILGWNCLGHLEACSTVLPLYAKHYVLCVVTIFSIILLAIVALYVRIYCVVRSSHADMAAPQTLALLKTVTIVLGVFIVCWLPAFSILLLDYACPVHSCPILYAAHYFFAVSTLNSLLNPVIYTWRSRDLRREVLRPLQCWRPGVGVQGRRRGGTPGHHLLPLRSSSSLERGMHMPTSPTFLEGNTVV

T1 sequence (O95136 whole entry): as the sequence (O95136 whole entry R108A/E109A/K269A) above, with A108R, A109E, A269K counted along it
Chain of wild type S1PR2 (O95136 whole entry): as the sequence (O95136 whole entry R108A/E109A/K269A) above, with A108R, A109E, A269K counted along it
Chain of S1PR3 (Q99500 whole entry, species assumed): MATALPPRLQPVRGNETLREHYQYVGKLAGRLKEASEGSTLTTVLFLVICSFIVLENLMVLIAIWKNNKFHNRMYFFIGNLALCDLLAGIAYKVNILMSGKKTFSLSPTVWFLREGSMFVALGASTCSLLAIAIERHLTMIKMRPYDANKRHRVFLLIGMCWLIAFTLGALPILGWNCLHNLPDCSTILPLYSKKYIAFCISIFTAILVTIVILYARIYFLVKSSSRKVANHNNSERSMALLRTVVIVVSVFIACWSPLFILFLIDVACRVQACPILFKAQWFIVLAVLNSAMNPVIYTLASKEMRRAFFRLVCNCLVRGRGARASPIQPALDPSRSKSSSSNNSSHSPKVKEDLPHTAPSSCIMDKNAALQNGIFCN
Chain of S1PR1 (P21453 whole entry, species assumed): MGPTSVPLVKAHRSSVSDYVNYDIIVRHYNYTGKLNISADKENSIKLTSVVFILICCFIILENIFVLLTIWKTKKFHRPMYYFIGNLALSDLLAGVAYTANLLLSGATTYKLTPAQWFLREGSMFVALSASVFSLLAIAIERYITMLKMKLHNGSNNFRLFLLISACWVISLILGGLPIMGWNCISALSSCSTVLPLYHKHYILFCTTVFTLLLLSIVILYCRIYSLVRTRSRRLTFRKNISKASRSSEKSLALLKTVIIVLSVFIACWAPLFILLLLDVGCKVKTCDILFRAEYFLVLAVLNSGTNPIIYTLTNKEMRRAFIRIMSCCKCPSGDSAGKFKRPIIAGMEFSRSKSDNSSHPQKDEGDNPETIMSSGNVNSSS
Chain of S1PR5 (Q9H228 whole entry, species assumed): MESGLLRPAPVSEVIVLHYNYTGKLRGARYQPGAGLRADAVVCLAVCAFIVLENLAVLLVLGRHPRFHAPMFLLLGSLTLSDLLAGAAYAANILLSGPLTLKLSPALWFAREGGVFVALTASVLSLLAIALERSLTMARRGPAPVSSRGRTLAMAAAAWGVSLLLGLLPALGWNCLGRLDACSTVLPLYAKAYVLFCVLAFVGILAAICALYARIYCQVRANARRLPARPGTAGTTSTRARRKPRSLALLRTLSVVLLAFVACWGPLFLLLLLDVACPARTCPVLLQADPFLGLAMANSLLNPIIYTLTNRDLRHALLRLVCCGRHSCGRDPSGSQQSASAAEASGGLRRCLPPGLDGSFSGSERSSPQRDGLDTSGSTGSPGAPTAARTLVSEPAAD

CCOC(=O)c1c(C)n(C)c2ccc(OCC(O)Cn3nc(C)cc3C)cc12 (stereo not drawn) [MLS000049871]
activity in the CRE-bla counterscreen (in words) [1]: inactive | activity in PubChem AID 662 (CRE): active

Cc1nn(C)c2nc(NNC(=O)Nc3cc(Cl)nc(Cl)c3)cc(C(C)C)c12 [JTE-013]
IC50 (S1PR2 [2]): 53 nM | Ki (S1PR2 [3]): 20 nM

Cc1cc(C(=O)Cn2cc(C#N)ccc2=O)c(C)n1Cc1ccccc1 [compound 14]
activity in S1PR5 agonist assay (S1PR5): inactive | activity in the CRE-bla counterscreen (in words) [1]: inactivity | activity in S1PR4 agonist assay (S1PR4): inactive | EC50 (wild type S1PR2; read-out: EC50, cAMP response): 1600 nM | increase in potency (S1PR2 [4]; cyanide group in place of the trifluoromethyl of 10): 1.6 fold | EC50 (S1PR2 [4]; Table 3, synthesized compounds): 480 nM | Emax (S1PR2 [4]; Table 3): 100% | activity in S1PR3 agonist assay (S1PR3): inactive | activity in S1PR1 agonist assay (S1PR1): inactive

CCCCCCCCCCCCC/C=C/[C@@H](O)[C@@H](N)COP(=O)(O)O [S1P, Sphingosine 1-phosphate, reference compound]
agonist efficacy (in words) (wild type S1PR2): full agonists | cAMP response (in words) [5]: did not elicit a rise in luciferase activity

Cc1ccc(Sc2ccc(C3SCCS3)cc2[N+](=O)[O-])cc1 [compound 3]
activity in S1PR5 agonist assay (S1PR5): inactive | activity in S1PR4 agonist assay (S1PR4): inactive | EC50 (S1PR2 [4]; Table 2, purchased analogues of XAX-164): 550 nM | Emax (S1PR2 [4]; Table 2): 130% | activity in S1PR3 agonist assay (S1PR3): inactive | activity in S1PR1 agonist assay (S1PR1): inactive
